Measurements reported in ChEMBL document CHEMBL1145792, “Structure-activity relationships for 4-nitrobenzyl carbamates of 5-aminobenz[e]indoline minor groove alkylating agents as prodrugs for GDEPT in conjunction with E. coli nitroreductase” (J Med Chem, 2003).

Tests used:
V79 [1] = test: Cytotoxicity in non-NTR-expressing Chinese hamster fibroblast (V79).; format: functional, cell-based; conditions: Cricetulus griseus
[2] = Partition coefficient (logP); format: physicochemical; conditions: octanol/water
Summary of the method: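 logP was calculated with prediction software, not measured.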

[3] = system: Mammary carcinoma cell line; test: Ratio of cytotoxicity in non-NTR-expressing EMT6 compared to that in NTR-expressing EMT6.; format: functional, Mus musculus
Summary of the method: (§1)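 Parental and stably NTR-transfected partner lines (V79puro/V79-NTRpuro, EMT6/EMT6-NTRpuro, WiDr/WiDr-NTRneo, SKOV3/SKOV-NTRneo) tested in parallel. Aerobic sulforhodamine B growth inhibition after an 18 h exposure, read 4–5 days later. Ratio is the NTR-ve IC50 over the NTR+ve IC50, calculated within each experiment.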

Ovarian cancer cell line [4] = test: Ratio of cytotoxicity in a non-NTR-expressing SKOV compared to that in NTR-expressing SKOV.; format: functional, Homo sapiens; summary of the method: as §1
Ovarian cancer cell line [5] = test: Cytotoxicity in non-NTR-expressing human ovarian carcinoma cell line (SKOV).; format: functional, cell-based
V79 [6] = test: Ratio of cytotoxicity activity in a non-NTR-expressing V79 compared to that in NTR-expressing V79.; format: functional; summary of the method: as §1
[7] = system: Mammary carcinoma cell line; test: Cytotoxicity in non-NTR-expressing mouse mammary carcinoma cell line (EMT6).; format: functional, cell-based
WiDr [8] = test: Cytotoxicity in non-NTR-expressing human colon carcinoma cell line (WiDr).; format: functional, cell-based
WiDr [9] = test: Ratio of cytotoxicity in a non-NTR-expressing WiDr compared to that in NTR-expressing WiDr.; format: functional, Homo sapiens; summary of the method: as §1
[10] = LogD value was determined; format: physicochemical; conditions: octanol/water

logP ([2]; read-out: logP)	logD [10]	SMILES	IC50 (V79 [1]) [nM]	Ratio [3]	Ratio (Ovarian cancer cell line [4])	IC50 (Ovarian cancer cell line [5]) [nM]	Ratio (V79 [6])	IC50 [7] [nM]	IC50 (WiDr [8]) [nM]	Ratio (WiDr [9])	logP [2]
4.57	–	COc1cc2cc(C(=O)N3CC(CCl)c4c3cc(NC(=O)OCc3ccc([N+](=O)[O-])cc3OCCCO)c3ccccc43)[nH]c2c(OC)c1OC (stereo not drawn)	48	91	58	145	11	47	191	91	–
4.94	3.24	CN(C)CCOc1ccc2[nH]c(C(=O)N3CC(CCl)c4c3cc(NC(=O)OCc3ccc([N+](=O)[O-])cc3)c3ccccc43)cc2c1 (stereo not drawn)	157	31	41	770	4.3	208	403	20	–
4.77	–	COc1cc([N+](=O)[O-])ccc1COC(=O)Nc1cc2c(c3ccccc13)C(CCl)CN2C(=O)c1cc2cc(OC)c(OC)c(OC)c2[nH]1 (stereo not drawn)	39	108	17	59	6	174	141	47	–
4.9	–	COc1cc2cc(C(=O)N3CC(CCl)c4c3cc(NC(=O)OC(C)c3ccc([N+](=O)[O-])cc3)c3ccccc43)[nH]c2c(OC)c1OC (stereo not drawn)	62	11	5.65	158	1.67	79	154	6.6	–
3.79	–	COc1cc2cc(C(=O)N3CC(CCl)c4c3cc(NC(=O)OCc3ccc([N+](=O)[O-])cc3OCCO)c3ccccc43)[nH]c2c(OC)c1OC (stereo not drawn)	63	104	84	224	11	107	295	148	–
–	–	NC(=O)c1cc(N2CC2)c([N+](=O)[O-])cc1[N+](=O)[O-] [TRETAZICAR]	–	930	317	174000	2090	710000	–	51.2	1.28
6.09	–	COc1cc([N+](=O)[O-])ccc1COC(=O)Nc1ccc(COC(=O)Nc2cc3c(c4ccccc24)C(CCl)CN3C(=O)c2cc3cc(OC)c(OC)c(OC)c3[nH]2)cc1 (stereo not drawn)	54	1.8	0.7	223	1.03	63	295	1.8	–
4.55	4.06	COc1cc2cc(C(=O)N3CC(CCl)c4c3cc(NC(=O)OCc3ccc([N+](=O)[O-])cc3OCCCN3CCOCC3)c3ccccc43)[nH]c2c(OC)c1OC (stereo not drawn)	20	6	6.5	88	2.6	24	98	9	–
4.47	–	COCCOc1cc([N+](=O)[O-])ccc1COC(=O)Nc1cc2c(c3ccccc13)C(CCl)CN2C(=O)c1cc2cc(OC)c(OC)c(OC)c2[nH]1 (stereo not drawn)	31	78	67	106	17	33	110	45	–
3.38	–	COc1cc2cc(C(=O)N3CC(CCl)c4c3cc(NC(=O)OCc3ccc([N+](=O)[O-])cc3OCC(O)CO)c3ccccc43)[nH]c2c(OC)c1OC (stereo not drawn)	42	13	40	114	1.75	44	129	25	–
4.95	2.74	COc1cc2cc(C(=O)N3CC(CCl)c4c3cc(NC(=O)OCc3ccc([N+](=O)[O-])cc3OCCCN(C)C)c3ccccc43)[nH]c2c(OC)c1OC (stereo not drawn)	45	3.4	3.6	189	1.45	74	269	3.8	–
3.98	–	COc1cc2cc(C(=O)N3CC(CCl)c4c3cc(N(C)C(=O)OCc3ccc([N+](=O)[O-])cc3)c3ccccc43)[nH]c2c(OC)c1OC (stereo not drawn)	48	27	10	152	8.4	48	101	15	–

SMILES	logP ([2]; read-out: logP)	logD [10]	IC50 (V79 [1]) [nM]	Ratio [3]	Ratio (Ovarian cancer cell line [4])	IC50 (Ovarian cancer cell line [5]) [nM]	Ratio (V79 [6])	IC50 [7] [nM]	IC50 (WiDr [8]) [nM]	Ratio (WiDr [9])	logP [2]
COc1cc2cc(C(=O)N3CC(CCl)c4c3cc(N)c3ccccc43)[nH]c2c(OC)c1OC (stereo not drawn)	1.87	–	0.33	2	0.6	1.1	0.9	0.37	1.6	0.9	–
CN(C)CCOc1ccc2[nH]c(C(=O)N3CC(CCl)c4c3cc(N)c3ccccc43)cc2c1 (stereo not drawn)	2.26	0.53	2.6	0.6	1.6	13	1.2	1.9	6	1.9	–
COc1cc2cc(C(=O)N3CC(CCl)c4c3cc(NC(=O)OCc3ccc([N+](=O)[O-])cc3)c3ccccc43)[nH]c2c(OC)c1OC (stereo not drawn)	4.55	–	89	112	12	62	10	193	391	33	–
NC(=O)c1cc(N(CCBr)CCBr)c([N+](=O)[O-])cc1[N+](=O)[O-]	2.68	–	–	1380	211	58000	302	54000	–	174	–
CNc1cc2c(c3ccccc13)C(CCl)CN2C(=O)c1cc2cc(OC)c(OC)c(OC)c2[nH]1 (stereo not drawn)	2.87	–	0.08	0.74	0.7	0.2	1.2	0.11	0.2	1.1	–
